# Hits are enriched below; roughly 4.6% of the tested compounds scored in any of these assays.
# TAAR1 agonist: human TAAR1 agonists, primary screen, Fluo-8 calcium fluorescence, CHO RD-HGA16 cells | vehicle wells 0%, saturating PEA agonist 100% | Trace amine-associated receptor 1 (Homo sapiens), Q96RJ0 | AID 624467, 2012 | 360,000 compounds, 0.99% hits | activation, % at 3 µM;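 active means activation above the mean activation of all test compounds in the run plus 3 SD, cut at about 38% in these data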
#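 Test system: RD-HGA16 (CHO) cells co-expressing Gα16 and hTAAR1 / Benchmarks: DMSO vehicle as 0%, PEA at EC100 as 100% / Repeats: no replicates (n 1) / Measure: % activation from peak over basal fluorescence ratio, DMSO-to-PEA scaled / Timing: 17-24 h plating, Fluo-8 75 min 37 °C, 30 min RT / Technique: kinetic Fluo-8 calcium fluorescence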
# CHO parental Ca: ATP-evoked calcium signal inhibitors, parental CHO, primary screen, counter-screen for OX1R antagonist project, cell-based, fluorescence, Fluo-8 calcium dye. parental CHO-K1, ATP-induced calcium, Fluo-8 fluorescence. inhibition, % at 5.6 µM. 330,000 compounds, 0.63% hits;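 active means inhibition above that plate's mean sample inhibition plus 3 SD, cut at about 26% in these data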;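 further: 0% = ATP-challenged DMSO wells and 100% = DMSO wells without ATP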
#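 Assay system: parental CHO cells; Read-out basis: percent inhibition of ATP-evoked calcium rise, normalized to controls; Benchmarks: ATP and no-ATP DMSO wells; Compound dosing: single nominal dose of 5.6 µM per compound; Signal: Fluo-8 calcium dye fluorescence; Also added: ATP as calcium-mobilizing challenge; Repeats: singlicate.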
# GPR7 antagonist: GPR7 receptor antagonists, primary screen, cell-based, fluorescence, single concentration | GPR7-expressing cells, fluorescence antagonist assay | 290,000 compounds, 1.1% hits | AID 1861, 2009 | Neuropeptides B/W receptor type 1 (Homo sapiens), P48145 | inhibition, % at 4.4 µM; in the data active means inhibition above about 16%, passing the limit was not always enough;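 further: cells stimulated with the agonist NPW; 0% = agonist with vehicle and 100% = vehicle without agonist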
# OX1R antag-1: OX1R (HCRTR1) antagonists, primary screen, fluorescence, CHO/OX1R cells, Fluo-8 calcium, orexin A. 330,000 compounds, 0.43% hits. Fluo-8 calcium fluorescence. inhibition, % at 5 µM;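 active means inhibition above its plate's threshold, mean inhibition of all tested compounds on the plate plus 3 SD, cut at about 37% in these data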;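 further: 0% = orexin A challenge wells and 100% = SB-334867-A antagonist wells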
# Target sequence (O43613 whole entry, looked up): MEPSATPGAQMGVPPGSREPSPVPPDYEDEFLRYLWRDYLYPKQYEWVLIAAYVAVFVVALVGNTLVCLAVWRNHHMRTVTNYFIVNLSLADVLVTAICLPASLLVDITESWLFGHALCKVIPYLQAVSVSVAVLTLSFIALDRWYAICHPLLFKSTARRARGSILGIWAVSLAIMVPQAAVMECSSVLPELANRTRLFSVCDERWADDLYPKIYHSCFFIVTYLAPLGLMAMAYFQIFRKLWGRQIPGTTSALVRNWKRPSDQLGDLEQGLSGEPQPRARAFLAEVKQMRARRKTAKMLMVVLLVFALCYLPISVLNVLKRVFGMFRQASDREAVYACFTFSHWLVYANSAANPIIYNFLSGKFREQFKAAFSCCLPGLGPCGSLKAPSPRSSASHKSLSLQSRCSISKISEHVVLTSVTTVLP
# OX1R antag-2: antagonists of human orexin 1 receptor (OX1R); Orexin/Hypocretin receptor type 1 (Homo sapiens), O43613; OX1R-expressing cells, FRET antagonist read-out; inhibition, % at 6.6 µM; 330,000 compounds, 1.8% hits; AID 485270, 2010; in the data active means inhibition mostly above about 38%, no sharp cut-off; inactive means mostly below about 40%;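 further: 0% = agonist challenge alone and 100% = reference antagonist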
# TAAR1 antagonist: human TAAR1 antagonists, primary screen, Fluo-8 calcium fluorescence, CHO RD-HGA16 cells; inhibition, % at 3 µM; AID 624466, 2012; 360,000 compounds, 1.5% hits; antagonist;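 active means inhibition above a per-plate cutoff, the mean inhibition of test compounds on that plate plus 3 SD, cut at about 49% in these data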;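 further: 0% = DMSO plus EC80 beta-PEA response and 100% = DMSO alone without agonist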
#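 Test system: CHO RD-HGA16 cells bearing hTAAR1 | Reagent: β-PEA, EC80 | Compound dosing: 3 µM, single point | Schedule: Dye loading 75 min at 37 °C, then 30 min room temperature | Signal: Calcium fluorescence with Fluo-8 | Evaluation: Percent inhibition of PEA-evoked calcium signal, max/basal emission ratio | Control set: DMSO-only wells and EC80 β-PEA-stimulated wells | Repeats: Singlicate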
# OX1R HTRF conf: OX1R (HCRTR1) antagonists, confirmation, cell-based, HTRF. shares compounds with OX1R antag-2. OX1R-expressing cells, HTRF antagonist assay. inhibition, % at 6.6 µM. 1,800 compounds, 49% hits. AID 492964, 2010; in the data active means inhibition above about 55%;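 further: CHO cells expressing OX1R stimulated with orexin A at about EC80; 0% = agonist challenge alone and 100% = reference antagonist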
# CHO-K1 HTRF cnt: signal inhibition in parental CHO-K1 cells, counter-screen for OX1R antagonist project, cell-based, HTRF; 1,800 compounds, 48% hits; HTRF counterscreen; inhibition, % at 6.6 µM; shares compounds with OX1R antag-2; AID 493232, 2011; in the data active means inhibition above about 17%;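 further: 0% = agonist challenge with vehicle and 100% = vehicle alone without agonist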
# Active calls of the source: *; nt = no result shown; + = active, no number.
SMILES,TAAR1 agonist,CHO parental Ca,GPR7 antagonist,OX1R antag-1,OX1R antag-2,TAAR1 antagonist,OX1R HTRF conf,CHO-K1 HTRF cnt
Cn1c(=O)c2c(nc(N/N=C/c3cccs3)n2C)n(C)c1=O,1,-17,-7,-28,6,-27,nt,nt
Cn1nc(C(=O)NCC(=O)Nc2ccc(F)c(F)c2F)c2ccccc2c1=O,1,-6,nt,-7,6,-2,nt,nt
COc1ccc(C(=O)/C=C/c2cccc(OCc3ccccc3)c2)cc1CSCC(=O)O,3,-14,16,7,21,15,nt,nt
Cc1ccc(NC(=O)CN(C)CC(=O)Nc2ccccc2Oc2ccccc2)cc1,-1,-7,3,-15,7,-10,nt,nt
NC(=O)c1cc(N)ccc1N1CCCC1,1,-8,-16,-12,87*,5,54,19*
O=C(Nc1ccc2nc(-c3ccccc3)oc2c1)c1ccco1,9,-2,-11,12,94*,12,85*,12
N#Cc1cc2[nH]c3ccccc3c2[n+](-c2ccc([N+](=O)[O-])cc2)c1N,1,-5,11,4,124*,-25,32,38*
COC(=O)c1sccc1NC(=O)Nc1cccc(C(C)=O)c1,11,2,-15,13,82*,25,67*,8
C=CCNS(=O)(=O)c1nc(C)c(Cl)c(C)c1C#N,9,-7,-7,-11,2,3,nt,nt
CCCCn1c(N)c(N(CC)C(=O)c2ccc3c(c2)S(=O)(=O)c2ccccc2C3=O)c(=O)[nH]c1=O,4,-2,-15,-3,85*,-14,23,18*
CCCc1c(-c2ccc(OC)cc2)ncn1CCc1ccccc1OC,15,nt,nt,nt,nt,27,nt,nt
O=C1N=C(N2CCCC2)S/C1=C\c1ccccc1,1,-13,-1,-15,147*,9,58*,27*
CC(=O)N1CN(C2CC(C)(C)NC(C)(C)C2)Cc2c1sc1c2CCCC1,3,-3,7,-9,16,-12,nt,nt
N#CC(C#N)=Cc1c[nH]c(=O)c(C#N)c1Nc1ccccc1,2,10,nt,4,88*,-10,44,62*
C=CCNc1nnc(Sc2ncccc2[N+](=O)[O-])s1,6,-9,2,-27,91*,-15,28,33*
Cc1cc(C)nc(-n2nc(C)c(Br)c2Nc2ccc(Br)cc2)n1,10,-24,2,-39,11,-10,nt,nt
O=C(O)c1ccc(/C=N/NC(=O)c2cc3c(ccc4ccccc43)o2)cc1,0,5,-1,-8,3,9,nt,nt
Cc1cccc(N2CCN(C(=O)c3ccc4c(c3)OCCO4)CC2C)c1 (centres undefined),0,-14,-14,-3,28,-8,nt,nt
COc1ccc(N2CCN(CCNC(=O)CCS(=O)(=O)c3cccc4nsnc34)CC2)cc1,nt,-6,3,-17,85*,nt,43,76*
O=C(CCN1C(=O)c2cccc3cccc(c23)C1=O)NC1CCS(=O)(=O)C1 (centres undefined),2,-17,-3,3,79*,-19,36,54*
COCc1nnc(NC(=O)c2cc(C(=O)OC)cc([N+](=O)[O-])c2)s1,9,-4,-11,-8,90*,-3,42,46*
CC/C(C)=N/NC(=O)c1[nH]c2ccc(C)cc2c1-c1ccccc1,-1,-21,-1,-27,93*,-13,16,0
CCOc1cccc(C(=O)Nc2cccc(-c3nnc(-c4ccccc4)o3)c2)c1,10,0,-5,-21,7,21,nt,nt
COc1ccc(-c2nc3cc([N+](=O)[O-])ccc3o2)cc1,1,-11,3,5,4,-18,nt,nt
Fc1ccc(NC(=S)N2CCCC(c3ccccc3)=N2)cc1,-2,-14,-12,-19,15,-8,nt,nt
SMILES,TAAR1 agonist,CHO parental Ca,GPR7 antagonist,OX1R antag-1,OX1R antag-2,TAAR1 antagonist,OX1R HTRF conf,CHO-K1 HTRF cnt
O=C(Nc1ccc2oc(-c3ccccc3)nc2c1)c1cccs1,10,-14,-16,17,82*,14,48,7
CCOCCCn1c(=N)c(S(=O)(=O)c2ccc(C)cc2)cc2c(=O)n3cc(C)ccc3nc21,0,-8,-2,-15,10,-4,nt,nt
CCOc1ccc(N2C(=O)CC(NCCc3ccncc3)C2=O)cc1 (centres undefined),9,-8,-11,10,11,-1,nt,nt
O=C(c1cc([N+](=O)[O-])cc([N+](=O)[O-])c1)N1CCOCC1,4,3,-5,-2,111*,15,51,78*
O=C(NCCO)c1ccc2nc(-c3ccco3)c(-c3ccco3)nc2c1,3,-3,-9,-7,109*,10,38,58*
O=C(NCCCN1CCOCC1)c1ccc(Cl)cc1[N+](=O)[O-],1,-6,-4,-19,106*,19,36,7
CCOC(=O)Cc1csc(NC(=O)CSc2ncnc3c2cnn3-c2ccc(OC)cc2)n1,18,13,-2,29,80*,50*,27,4
CCC(=O)Nc1ccc(C(=O)NNC(=O)c2ccc([N+](=O)[O-])cc2)cc1,0,1,0,-9,158*,3,39,34*
CCOc1cccc(-c2c(C(=O)N/N=C/c3cccnc3)nnn2-c2nonc2N)c1,14,-8,5,-9,10,-4,nt,nt
C/C(=N\NC(=O)c1ccc(CSc2nc(C)cc(C)n2)cc1)c1ccco1,0,-1,-18,-8,23,5,nt,nt
O=C1C(NS(=O)(=O)c2cccs2)=C(N2CCOCC2)C(=O)c2ccccc21,0,0,-8,6,86*,-7,95*,63*
Cc1cc(F)ccc1NCc1cc2c(cc1[N+](=O)[O-])OCO2,-1,-21,-12,-16,85*,8,29,21*
CCn1c2ccccc2c2cc(NC(=O)c3ccc(C)c([N+](=O)[O-])c3)ccc21,1,-15,3,4,77*,2,88*,13

# Screening data as filed in PubChem.
